What was measured:
Liver [1] = test: Drug uptake in ICR mouse liver at 370 kBq/100 ul, iv at 60 mins by gamma-counting analysis; type: ADME, organism-based; conditions: in vivo, 1 h
Summary of the method: (§1)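 Male ICR mice (5 weeks, about 20 g) got 18F tracer in saline (370 KBq per 100 μL) via tail vein; n = 5 per time point, killed at 2, 10, 30, 60 min. Organs weighed and γ-counted; percent dose per gram wet tissue from comparison with diluted injectate aliquots.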

Lung [2] = test: Drug uptake in ICR mouse lung at 370 kBq/100 ul, iv at 30 mins by gamma-counting analysis; type: ADME, organism-based; conditions: in vivo, 0.5 h; summary of the method: as §1
Spleen [3] = test: Drug uptake in ICR mouse spleen at 370 kBq/100 ul, iv at 10 mins by gamma-counting analysis; type: ADME, organism-based; conditions: in vivo; summary of the method: as §1
Brain [4] = test: Drug uptake in wild type C57BL6 mouse brain at 370 KBq/100 ul after 1 hr by autoradiographic analysis; type: ADME, tissue-based; conditions: in vitro
Summary of the method: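 Paraffin brain sections from 12-month-old male control C57BL6 mice were deparaffinized through xylene and graded ethanol, then held in PBS (0.2 M, pH 7.4) for 30 min. They were incubated with the ¹⁸F tracer (370 KBq per 100 μL) for 1 h at room temperature. Sections were washed in 40% EtOH, rinsed with water for 1 min, dried, and exposed to a phosphor plate for 2 h. The same sections were then stained with thioflavin S.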

Kidney [5] = test: Drug uptake in ICR mouse kidney at 370 kBq/100 ul, iv at 2 mins by gamma-counting analysis; type: ADME, organism-based; conditions: in vivo; summary of the method: as §1
Brain [6] = test: Ratio of drug uptake in brain at 2 mins to drug uptake in brain at 60 mins in ICR mouse at 370 KBq/100 ul, iv; type: ADME, organism-based; conditions: in vivo
Summary of the method: (§2)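 Normal male ICR mice (5 weeks, about 20 g) received the ¹⁸F tracer in saline (370 KBq per 100 μL) by tail-vein injection. Groups of n = 5 were killed at 2, 10, 30 and 60 min. Organs were removed, weighed and γ-counted against diluted aliquots of the injectate, giving % dose per gram. Stomach and intestine were expressed per organ. The brain ratio is 2 min/60 min uptake. Values are mean ± SD.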

Intestine [7] = test: Drug uptake in ICR mouse intestine assessed per organ at 370 kBq/100 ul, iv at 2 mins by gamma-counting analysis; type: ADME, organism-based; conditions: in vivo
Summary of the method: (§3)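 Male ICR mice (5 weeks, about 20 g) got 18F tracer in saline (370 KBq per 100 μL) via tail vein; n = 5 per time point, killed at 2, 10, 30, 60 min. Organs removed and γ-counted against diluted injectate; expressed as % injected dose per organ.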

Brain [8] = test: Drug uptake in ICR mouse brain at 370 kBq/100 ul, iv at 10 mins by gamma-counting analysis; type: ADME, organism-based; conditions: in vivo; summary of the method: as §1
Liver [9] = test: Drug uptake in ICR mouse liver at 370 kBq/100 ul, iv at 30 mins by gamma-counting analysis; type: ADME, organism-based; conditions: in vivo, 0.5 h; summary of the method: as §1
Bone [10] = test: Drug uptake in ICR mouse bone at 370 kBq/100 ul, iv at 60 mins by gamma-counting analysis; type: ADME, organism-based, Bone element; conditions: in vivo, 1 h; summary of the method: as §1
Kidney [11] = test: Drug uptake in ICR mouse kidney at 370 kBq/100 ul, iv at 60 mins by gamma-counting analysis; type: ADME, organism-based; conditions: in vivo, 1 h; summary of the method: as §1
Heart [12] = test: Drug uptake in ICR mouse heart at 370 kBq/100 ul, iv at 30 mins by gamma-counting analysis; type: ADME, organism-based; conditions: in vivo, 0.5 h; summary of the method: as §1
Stomach [13] = test: Drug uptake in ICR mouse stomach assessed per organ at 370 kBq/100 ul, iv at 30 mins by gamma-counting analysis; type: ADME, organism-based; conditions: in vivo, 0.5 h; summary of the method: as §3
Liver [14] = test: Drug uptake in ICR mouse liver at 370 kBq/100 ul, iv at 2 mins by gamma-counting analysis; type: ADME, organism-based; conditions: in vivo; summary of the method: as §1
Bone [15] = test: Drug uptake in ICR mouse bone at 370 kBq/100 ul, iv at 10 mins by gamma-counting analysis; type: ADME, organism-based, Bone element; conditions: in vivo; summary of the method: as §1
Stomach [16] = test: Drug uptake in ICR mouse stomach assessed per organ at 370 kBq/100 ul, iv at 10 mins by gamma-counting analysis; type: ADME, organism-based; conditions: in vivo; summary of the method: as §3
Lung [17] = test: Drug uptake in ICR mouse lung at 370 kBq/100 ul, iv at 10 mins by gamma-counting analysis; type: ADME, organism-based; conditions: in vivo; summary of the method: as §1
Bone [18] = test: Drug uptake in ICR mouse bone at 370 kBq/100 ul, iv at 2 mins by gamma-counting analysis; type: ADME, organism-based, Bone element; conditions: in vivo; summary of the method: as §1
Kidney [19] = test: Drug uptake in ICR mouse kidney at 370 kBq/100 ul, iv at 10 mins by gamma-counting analysis; type: ADME, organism-based; conditions: in vivo; summary of the method: as §1
Blood [20] = test: Drug uptake in ICR mouse blood at 370 kBq/100 ul, iv at 2 mins by gamma-counting analysis; type: ADME, organism-based; conditions: in vivo; summary of the method: as §1
Bone [21] = test: Drug uptake in ICR mouse bone at 370 kBq/100 ul, iv at 30 mins by gamma-counting analysis; type: ADME, organism-based, Bone element; conditions: in vivo, 0.5 h; summary of the method: as §1
Stomach [22] = test: Drug uptake in ICR mouse stomach assessed per organ at 370 kBq/100 ul, iv at 2 mins by gamma-counting analysis; type: ADME, organism-based; conditions: in vivo; summary of the method: as §3
Spleen [23] = test: Drug uptake in ICR mouse spleen at 370 kBq/100 ul, iv at 60 mins by gamma-counting analysis; type: ADME, organism-based; conditions: in vivo, 1 h; summary of the method: as §1
Blood [24] = test: Drug uptake in ICR mouse blood at 370 kBq/100 ul, iv at 30 mins by gamma-counting analysis; type: ADME, organism-based; conditions: in vivo, 0.5 h; summary of the method: as §1
[25] = n-Octanol-PBS buffer partition coefficient, log D of the compound at 1.5 MBq after 3 mins at pH 7.4; type: physicochemical
Summary of the method: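 The tracer was partitioned between n-octanol and PBS by vortexing for 3 min at room temperature, then centrifuged for 5 min at 3000 rpm. Samples of the octanol (50 μL) and aqueous (500 μL) layers were counted. log D is the log of the octanol/PBS counts-per-gram ratio. The octanol layer was repartitioned until values were consistent. Measured in triplicate and repeated three times.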

Brain [26] = test: Drug uptake in ICR mouse brain at 370 kBq/100 ul, iv at 30 mins by gamma-counting analysis; type: ADME, organism-based; conditions: in vivo, 0.5 h; summary of the method: as §1
Blood [27] = test: Drug uptake in ICR mouse blood at 370 kBq/100 ul, iv at 10 mins by gamma-counting analysis; type: ADME, organism-based; conditions: in vivo; summary of the method: as §1
[28] = Displacement of [125I]-IMPY from amyloid beta (1 to 42) fibrils after 2 hrs by gamma-counting analysis
Summary of the method: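 Competition binding with aggregated Aβ1-42 fibrils and [125I]IMPY (60000−100000 cpm/100 μL) in 0.05% BSA (1 mL total); inhibitors 10⁻⁴−10^−8.5 M in ethanol. Incubated 37 °C for 2 h, then GF/B vacuum filtration with PBS (0.02 M, pH 7.4) washes and γ counting. Three repeats; IC50 converted to Ki by Cheng−Prusoff.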

Spleen [29] = test: Drug uptake in ICR mouse spleen at 370 kBq/100 ul, iv at 2 mins by gamma-counting analysis; type: ADME, organism-based; conditions: in vivo; summary of the method: as §1
Brain [30] = test: Drug uptake in ICR mouse brain at 370 kBq/100 ul, iv at 60 mins by gamma-counting analysis; type: ADME, organism-based; conditions: in vivo, 1 h; summary of the method: as §1
Spleen [31] = test: Drug uptake in ICR mouse spleen at 370 kBq/100 ul, iv at 30 mins by gamma-counting analysis; type: ADME, organism-based; conditions: in vivo, 0.5 h; summary of the method: as §1
Heart [32] = test: Drug uptake in ICR mouse heart at 370 kBq/100 ul, iv at 60 mins by gamma-counting analysis; type: ADME, organism-based; conditions: in vivo, 1 h; summary of the method: as §1
Intestine [33] = test: Drug uptake in ICR mouse intestine assessed per organ at 370 kBq/100 ul, iv at 30 mins by gamma-counting analysis; type: ADME, organism-based; conditions: in vivo, 0.5 h; summary of the method: as §3
Lung [34] = test: Drug uptake in ICR mouse lung at 370 kBq/100 ul, iv at 2 mins by gamma-counting analysis; type: ADME, organism-based; conditions: in vivo; summary of the method: as §1
Heart [35] = test: Drug uptake in ICR mouse heart at 370 kBq/100 ul, iv at 10 mins by gamma-counting analysis; type: ADME, organism-based; conditions: in vivo; summary of the method: as §1
Blood [36] = test: Drug uptake in ICR mouse blood at 370 kBq/100 ul, iv at 60 mins by gamma-counting analysis; type: ADME, organism-based; conditions: in vivo, 1 h; summary of the method: as §1
Heart [37] = test: Drug uptake in ICR mouse heart at 370 kBq/100 ul, iv at 2 mins by gamma-counting analysis; type: ADME, organism-based; conditions: in vivo; summary of the method: as §1
Intestine [38] = test: Drug uptake in ICR mouse intestine assessed per organ at 370 kBq/100 ul, iv at 60 mins by gamma-counting analysis; type: ADME, organism-based; conditions: in vivo, 1 h; summary of the method: as §3
Lung [39] = test: Drug uptake in ICR mouse lung at 370 kBq/100 ul, iv at 60 mins by gamma-counting analysis; type: ADME, organism-based; conditions: in vivo, 1 h; summary of the method: as §1
Stomach [40] = test: Drug uptake in ICR mouse stomach assessed per organ at 370 kBq/100 ul, iv at 60 mins by gamma-counting analysis; type: ADME, organism-based; conditions: in vivo, 1 h; summary of the method: as §2
Liver [41] = test: Drug uptake in ICR mouse liver at 370 kBq/100 ul, iv at 10 mins by gamma-counting analysis; type: ADME, organism-based; conditions: in vivo; summary of the method: as §1
Intestine [42] = test: Drug uptake in ICR mouse intestine assessed per organ at 370 kBq/100 ul, iv at 10 mins by gamma-counting analysis; type: ADME, organism-based; conditions: in vivo; summary of the method: as §3
Kidney [43] = test: Drug uptake in ICR mouse kidney at 370 kBq/100 ul, iv at 30 mins by gamma-counting analysis; type: ADME, organism-based; conditions: in vivo, 0.5 h; summary of the method: as §1
Brain [44] = test: Drug uptake in ICR mouse brain at 370 kBq/100 ul, iv at 2 mins by gamma-counting analysis; type: ADME, organism-based; conditions: in vivo; summary of the method: as §1

CN(C)c1ccc(-c2nc3ccc(OCCOCCOCC[18F])cc3s2)cn1
Drug uptake (Liver [1]): 4.75 % ID/g | Drug uptake (Lung [2]): 3.28 % ID/g | Drug uptake (Spleen [3]): 2.97 % ID/g | Drug uptake (Brain [4]): Not Active | Drug uptake (Kidney [5]): 6.82 % ID/g | Ratio (Brain [6]): 1.77 | Drug uptake (Intestine [7]): 4.68 %ID | Drug uptake (Brain [8]): 2.64 % ID/g | Drug uptake (Liver [9]): 6.79 % ID/g | Drug uptake (Bone [10]): 1.58 % ID/g | Drug uptake (Kidney [11]): 3.01 % ID/g | Drug uptake (Heart [12]): 2.62 % ID/g | Drug uptake (Stomach [13]): 14.13 %ID | Drug uptake (Liver [14]): 12.9 % ID/g | Drug uptake (Bone [15]): 0.95 % ID/g | Drug uptake (Stomach [16]): 8.98 %ID | Drug uptake (Lung [17]): 4.59 % ID/g | Drug uptake (Bone [18]): 1.86 % ID/g | Drug uptake (Kidney [19]): 5.45 % ID/g | Drug uptake (Blood [20]): 9.79 % ID/g | Drug uptake (Bone [21]): 1.64 % ID/g | Drug uptake (Stomach [22]): 2.55 %ID | Drug uptake (Spleen [23]): 1.47 % ID/g | Drug uptake (Blood [24]): 4.96 % ID/g | logD at 0.05 h [25]: 3.08 | Drug uptake (Brain [26]): 1.98 % ID/g | Drug uptake (Blood [27]): 5.44 % ID/g | Ki [28]: 5.8 nM | Drug uptake (Spleen [29]): 3.14 % ID/g | Drug uptake (Brain [30]): 1.84 % ID/g | Drug uptake (Spleen [31]): 2.59 % ID/g | Drug uptake (Heart [32]): 2.02 % ID/g | Drug uptake (Intestine [33]): 19.57 %ID | Drug uptake (Lung [34]): 6.69 % ID/g | Drug uptake (Heart [35]): 3.3 % ID/g | Drug uptake (Blood [36]): 3.79 % ID/g | Drug uptake (Heart [37]): 4.5 % ID/g | Drug uptake (Intestine [38]): 26.66 %ID | Drug uptake (Lung [39]): 2.33 % ID/g | Drug uptake (Stomach [40]): 11.34 %ID | Drug uptake (Liver [41]): 11.6 % ID/g | Drug uptake (Intestine [42]): 10.4 %ID | Drug uptake (Kidney [43]): 3.88 % ID/g | Drug uptake (Brain [44]): 3.26 % ID/g

Reference: ChEMBL document CHEMBL2177098, “Synthesis and evaluation of novel ¹⁸F labeled 2-pyridinylbenzoxazole and 2-pyridinylbenzothiazole derivatives as ligands for positron emission tomography (PET) imaging of β-amyloid plaques” (J Med Chem, 2012)
